{"source": "ChEMBL document CHEMBL1145212", "about": "“Fluorinated diaryl sulfides as serotonin transporter ligands: synthesis, structure-activity relationship study, and in vivo evaluation of fluorine-18-labeled compounds as PET imaging agents” (J Med Chem, 2005)", "format_in_all_cases": "cell-based", "key": {"[1]": {"molecular_target": "Sodium-dependent serotonin transporter (Homo sapiens, UniProt P31645)", "sequence (P31645 whole entry)": "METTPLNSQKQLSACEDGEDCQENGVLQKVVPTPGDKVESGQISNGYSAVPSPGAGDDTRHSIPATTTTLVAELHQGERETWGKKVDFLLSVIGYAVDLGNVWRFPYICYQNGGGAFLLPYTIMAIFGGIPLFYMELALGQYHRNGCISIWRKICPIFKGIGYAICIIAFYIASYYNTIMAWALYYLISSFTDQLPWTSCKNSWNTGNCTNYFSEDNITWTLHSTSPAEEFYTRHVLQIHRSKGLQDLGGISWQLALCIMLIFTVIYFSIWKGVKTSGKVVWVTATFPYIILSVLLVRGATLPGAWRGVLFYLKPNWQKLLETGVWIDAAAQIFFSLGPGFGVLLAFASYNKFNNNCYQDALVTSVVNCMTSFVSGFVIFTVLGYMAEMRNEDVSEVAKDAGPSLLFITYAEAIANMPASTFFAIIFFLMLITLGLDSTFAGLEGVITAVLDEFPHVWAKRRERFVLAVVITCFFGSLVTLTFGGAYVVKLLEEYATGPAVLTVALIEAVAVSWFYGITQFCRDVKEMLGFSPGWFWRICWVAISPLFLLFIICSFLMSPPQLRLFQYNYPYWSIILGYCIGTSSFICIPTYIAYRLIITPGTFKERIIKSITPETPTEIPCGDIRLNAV", "experiment": "In vitro displacement of [3H]paroxetine from human serotonin transporter expressed in HEK293 cells"}, "[2]": {"molecular_target": "Sodium-dependent dopamine transporter (Homo sapiens, UniProt Q01959)", "sequence (Q01959 whole entry)": "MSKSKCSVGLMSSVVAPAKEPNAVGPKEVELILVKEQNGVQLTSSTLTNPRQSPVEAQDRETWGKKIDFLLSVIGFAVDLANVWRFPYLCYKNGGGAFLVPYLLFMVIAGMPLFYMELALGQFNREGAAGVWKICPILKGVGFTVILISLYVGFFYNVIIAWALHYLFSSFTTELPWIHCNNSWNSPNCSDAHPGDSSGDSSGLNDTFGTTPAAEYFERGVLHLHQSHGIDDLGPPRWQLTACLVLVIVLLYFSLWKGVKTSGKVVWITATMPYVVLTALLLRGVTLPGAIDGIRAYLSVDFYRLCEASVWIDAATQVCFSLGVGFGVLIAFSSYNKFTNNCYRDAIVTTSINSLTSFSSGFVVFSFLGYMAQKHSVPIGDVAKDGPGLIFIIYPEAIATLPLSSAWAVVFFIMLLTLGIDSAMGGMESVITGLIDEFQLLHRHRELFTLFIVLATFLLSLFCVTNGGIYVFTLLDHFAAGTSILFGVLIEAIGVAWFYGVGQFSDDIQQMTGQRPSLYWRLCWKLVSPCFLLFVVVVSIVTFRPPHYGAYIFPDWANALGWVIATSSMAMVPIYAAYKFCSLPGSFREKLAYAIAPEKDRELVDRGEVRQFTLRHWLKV", "experiment": "In vitro displacement of [3H]GBR-12935 from human dopamine transporter expressed in HEK293 cells", "method_in_brief": "(§1)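 Competitive binding using cloned human transporters expressed in HEK-293 cells. NET was labelled with [³H]nisoxetine and DAT with [³H]GBR12935, following a previously published procedure.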"}, "[3]": {"molecular_target": "Sodium-dependent noradrenaline transporter (Homo sapiens, UniProt P23975)", "sequence (P23975 whole entry)": "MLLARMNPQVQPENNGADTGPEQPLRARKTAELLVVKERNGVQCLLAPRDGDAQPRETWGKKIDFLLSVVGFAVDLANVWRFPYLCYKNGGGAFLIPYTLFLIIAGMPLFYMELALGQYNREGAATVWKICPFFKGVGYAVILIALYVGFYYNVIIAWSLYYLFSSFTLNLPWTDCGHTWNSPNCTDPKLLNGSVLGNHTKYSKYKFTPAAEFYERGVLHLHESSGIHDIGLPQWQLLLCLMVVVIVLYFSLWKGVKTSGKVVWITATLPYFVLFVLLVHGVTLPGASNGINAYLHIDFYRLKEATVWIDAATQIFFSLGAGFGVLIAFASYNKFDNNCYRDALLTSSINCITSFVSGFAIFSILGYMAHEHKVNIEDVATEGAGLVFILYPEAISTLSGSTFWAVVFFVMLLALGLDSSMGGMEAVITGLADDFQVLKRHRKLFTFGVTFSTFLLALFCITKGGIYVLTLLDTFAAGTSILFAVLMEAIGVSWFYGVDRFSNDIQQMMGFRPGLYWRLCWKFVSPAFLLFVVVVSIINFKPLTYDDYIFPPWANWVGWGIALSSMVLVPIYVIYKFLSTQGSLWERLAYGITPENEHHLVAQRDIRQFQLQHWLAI", "experiment": "In vitro displacement of [3H]nisoxetine from human norepinephrine transporter expressed in HEK293 cells", "method_in_brief": "as §1"}}, "data": [{"molecule": "CN(C)Cc1ccccc1Sc1ccc(C#N)cc1N", "note": "[DASB]", "values": [{"measurement": "Ki", "setting": "[1]", "result": 1.12, "unit": "nM"}]}, {"molecule": "CN(C)Cc1ccccc1Sc1ccc(CO)cc1N", "values": [{"measurement": "Ki", "setting": "[2]", "result": 3610, "unit": "nM"}, {"measurement": "Ki", "setting": "[1]", "result": 0.8, "unit": "nM"}, {"measurement": "Ki", "setting": "[3]", "result": 787, "unit": "nM"}]}]}
